# This is a sample that favours compounds with a hit; in the whole collection about 9.8% have one here.
# Rad51 HR inh = human RAD51 strand exchange inhibitors, primary screen, biochemical, fluorescence. inhibition, % at 10 µM. AID 1385, 2008. hRad51 DNA strand exchange, fluorescence dequenching. 200,000 tested, 0.085% active;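 active = inhibition above 40% at the single screening dose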;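 note: 0% = DMSO control wells and 100% = blanks with heterologous ssDNA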
#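 Test system: preformed human Rad51 ssDNA filaments; also added: Donor/quencher-labelled 47-bp dsDNA substrate; doses: 10 µM final, single point; times: 37 °C 15-min filament assembly, 30-min compound preincubation, 15-min exchange; detection: FRET fluorescence dequenching, excitation 485 nm, emission 520 nm; read-out basis: Fluorescence-based percent inhibition, control- and blank-normalised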
# PMI act hi M6P = human PMI activators, high substrate, primary screen, biochemical, fluorescence intensity, near-saturating mannose 6-phosphate. coupled PMI enzyme assay, resazurin fluorescence, 20 min; stronger effect = higher value; 1 = untreated enzyme, 0 = substrate-free blank. AID 1216, 2008. activation factor at 20 µM. Mannose-6-phosphate isomerase (Homo sapiens), P34949. 190,000 tested, 0.34% active;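 active = activation factor of 2 or more at 20 µM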
# Target sequence (P34949 whole entry, looked up): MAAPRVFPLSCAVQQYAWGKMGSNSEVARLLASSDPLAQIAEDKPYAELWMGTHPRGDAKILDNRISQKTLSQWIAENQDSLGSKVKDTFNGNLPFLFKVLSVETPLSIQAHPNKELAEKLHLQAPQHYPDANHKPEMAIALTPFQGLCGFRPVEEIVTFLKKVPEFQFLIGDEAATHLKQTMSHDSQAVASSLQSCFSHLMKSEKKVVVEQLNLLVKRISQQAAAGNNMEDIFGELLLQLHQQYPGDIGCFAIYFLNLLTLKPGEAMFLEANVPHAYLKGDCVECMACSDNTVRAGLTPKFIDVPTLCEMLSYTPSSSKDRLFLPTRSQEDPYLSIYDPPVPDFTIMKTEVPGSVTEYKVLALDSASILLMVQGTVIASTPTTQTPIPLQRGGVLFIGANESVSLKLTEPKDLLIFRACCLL
#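 Test system: human phosphomannose isomerase with PGI, G6PDH, diaphorase coupling enzymes; amount: 15 ng/mL PMI; incubation: enzyme reaction with compound 20 min at room temperature; technique: resorufin fluorescence (Ex 544/Em 590 nm) from resazurin via diaphorase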
# WT yeast gro inh = growth inhibition of WT strain, primary screen, mitochondrial fusion inhibitor project, WT and mutant strains, chemical genetic; 190,000 tested, 2.1% active; AID 1362, 2008; mitochondrial fusion phenotypic screen; inhibition, % at 10 µM; in the data active = inhibition above about 58%; tested in S. cerevisiae
# PMI act = activators of human PMI, primary screen, biochemical, fluorescence intensity, near-Km mannose 6-phosphate; Mannose-6-phosphate isomerase (Homo sapiens), P34949; purified human PMI, coupled resazurin fluorescence, 20 min; stronger effect = higher value; 1 = vehicle control, 0 substrate-free wells; activation factor at 20 µM; 190,000 tested, 0.005% active; AID 1214, 2008;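 active = activation factor of 2 or more at 20 µM, relative to plate controls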
# Calpain2 inh = inhibitors of pig calpain II, primary screen, biochemical, fluorogenic peptide substrate, 1536-well | purified calpain II, 30 min | inhibition, % at 16 µM | 220,000 tested, 0.37% active | AID 1236, 2008;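 active = inhibition above about 50%, limit read from the data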
# Lmaj promast = Leishmania major promastigote growth inhibition, primary screen; inhibition, % at 10 µM; Leishmania major promastigotes, resazurin fluorescence viability; 200,000 tested, 9% active; in the data active = inhibition above about 50%;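 note: promastigotes grown with compound for 44 hours at 28 °C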
# * hit, by the source's call; i = inactive; . = no result shown.
SMILES,Rad51 HR inh,PMI act hi M6P,WT yeast gro inh,PMI act,Calpain2 inh,Lmaj promast
N#CCCn1nc(-c2ccccc2)cc1Nc1ccccc1NC(=O)c1cccs1,-1,1,5,1,9,59*
C=CCS/C(N)=N\N=C\c1c(O)ccc2ccccc12,-6,.,.,.,16,.
S=c1[nH]nc(COc2ccc(Cl)cc2)n1C1CCCCC1,3,0.9,25,1,32,-4
N/C(=N\OC(=O)C12CC3CC(CC(C3)C1)C2)c1ccccc1,-4,0.9,87*,0.9,9,13
S=C(NCCc1ccccc1)Nc1ccccc1Cl,4,1,16,1,19,68*
c1coc(CNc2nc(N3CCCCC3)nc3ccccc23)c1,-11,1,-6,1,-118,96*
COc1cc(/C=N/NC(=O)c2ccoc2C)cc(OC)c1O,3,0.8,-7,0.7,-8,47
Cn1c(CN2CCN(c3cccc(Cl)c3)CC2)nc2ccccc21,8,1,38,1.1,22,68*
COc1ccccc1Nc1nc(-c2sc(NC(=O)c3ccco3)nc2C)cs1,7,0.8,-3,1,-38,100*
COC(=O)N/N=C/c1cc(C)n(-c2cccc3ccccc23)c1C,-2,1,-2,1,-5,67*
Cc1nc(SCCOc2ccccc2F)[nH]c(=O)c1Cc1ccccc1,5,1,0,1.1,24,1
OCCN(Cc1ccccc1)CC(O)COc1ccc(-c2ccccc2)cc1 (stereo not drawn),15,.,66*,.,18,39
COc1cccc(NC(=O)NC(C)C2CC3CCC2C3)c1 (stereo not drawn),-1,1,11,1,32,18
CCCCC(=O)c1c(O)c2ccccc2oc1=O,-5,1,-12,1,17,-1
O=C(CS(=O)(=O)Cc1ccccc1)Nc1ccc(S(=O)(=O)N2CCOCC2)cc1,-2,1,-3,1,-8,-4
C/C(=N\NC(N)=O)c1ccc(-n2ccnc2)cc1,8,1.1,-25,1.1,-9,-5
COc1ccc(NC(=O)NN(C(=O)c2ccccc2)C(C)(C)C)cc1,5,0.9,-7,0.9,-6,42
COc1cccc2[nH]c3c(N4CCCCC4)ncnc3c12,-1,0.9,6,1,-405,96*
Cc1cccc(N2CCN(C(=O)Cc3ccc(-n4c(=O)[nH]c5ccsc5c4=O)cc3)CC2)c1C,.,0.9,-2,0.8,-32,-2
O=C(O/N=C1\CCCCC1c1ccc([N+](=O)[O-])cc1[N+](=O)[O-])c1c(F)cccc1F (stereo not drawn),1,0.7,-5,0.8,63*,62*
O=c1c2c(nc3n1CCCCC3)-c1ccccc1CC21CCCCC1,4,1,78*,1,29,3
Cc1nc(N2CCCCC2)c2c(C)c(C(=O)Nc3ccccc3C(F)(F)F)sc2n1,19,0.8,66*,0.8,-23,42
COc1ccc(CCNC(=O)c2cc(C(=O)c3cc(C)ccc3O)cn(CCc3ccc(OC)cc3)c2=O)cc1,-4,0.9,-7,0.8,0,96*
CCC(NC(=O)N(Cc1ccccc1)Cc1ccc2c(c1)OCO2)(C(F)(F)F)C(F)(F)F,-9,0.8,-3,0.8,-4,67*
O=C(CSc1nc(O)c(C2CCCCC2)c(=O)[nH]1)N1CCOCC1,5,1,-5,1,-10,-9
SMILES,Rad51 HR inh,PMI act hi M6P,WT yeast gro inh,PMI act,Calpain2 inh,Lmaj promast
CC(C)(C)C(=O)Nc1nnc(SCC(=O)NCc2cccs2)s1,-6,1,9,1,-12,0
CCCN(CCC)CCCNS(=O)(=O)c1cc(Br)cc2c1N(C(C)=O)CC2,8,0.9,8,0.9,14,87*
CC(=O)NCCC(=O)Nc1sc2c(c1-c1nc3ccccc3[nH]1)CCCC2,-3,1.2,24,1.2,-23,98*
CCCCNc1nc2ccccc2[nH]1,19,1,.,1,12,25
COc1ccc(-c2nnc(Nc3nc4c(OC)cccc4s3)o2)cc1,.,1.2,26,1.2,-136,79*
O=C(O)CC1S/C(=N/N=C/c2ccc(-c3ccccc3[N+](=O)[O-])o2)NC1=O (stereo not drawn),-6,0.5,-31,0.3,6,100*
CCOc1ccc(C2=C(C=C(C#N)C#N)C(c3ccccc3)c3ccccc3O2)cc1 (stereo not drawn),.,0.9,37,0.9,6,42
COc1ccc(N2CCN(C(C)C(=O)Nc3nnc(C)s3)CC2)cc1 (stereo not drawn),3,0.9,-16,1,-11,-5
Cc1cccc(N2CCN(C(=O)CC(NC(=O)c3ccccc3Cl)c3ccccc3)CC2)c1C (stereo not drawn),7,0.9,44,0.9,-57,95*
O=C(c1ccc(NS(=O)(=O)c2ccccc2)cc1)N1CCN(Cc2ccc3c(c2)OCO3)CC1,.,0.9,11,0.8,-29,19
COc1cc(C(C[N+](=O)[O-])c2c(-c3ccccc3)cc3ccccn23)cc(OC)c1OC (stereo not drawn),.,1.4,11,1,-152,93*
CCN1C(c2ccc(F)cc2)=CS/C1=C(\C#N)c1nnc2n1-c1ccccc1SC2,1,1,1,1,-6,72*
CCOC(=O)N1CCN(C(=O)c2cc3c(s2)-c2ccc(Cl)cc2S(=O)(=O)C3)CC1,-7,1.1,-7,1.2,-13,-4
CCCc1ccc2c(N)c(C#N)sc2n1,-18,0.9,18,0.9,.,3
CNc1nc(-c2ccc3c(c2)CCN3C(=O)c2ccccc2C)cs1,-9,1,10,0.9,-76,8
O=C(O)CCCCCCCCCCP(=O)(c1ccccc1)c1ccccc1,-1,.,.,.,-15,.
O=C(N/N=C/c1ccccn1)c1cc(-c2ccc3ccccc3c2)n[nH]1,-7,1.1,-3,1,-90,84*
O=C(Nc1cccc(-c2cn3cccnc3n2)c1)c1ccc(Br)o1,2,1,1,1,i,100*
CCCS(=O)(=O)c1nc(S(=O)(=O)c2ccc(C)cc2)c(N2CCCC2)s1,-1,1.2,2,1,-34,1
CCC(C)(C)NC(=O)C(c1ccc(OC)cc1)N(Cc1ccco1)C(=O)CCC(=O)Nc1cc(C)on1 (stereo not drawn),-3,1.1,0,1.1,6,96*
